Data reported in ChEMBL document CHEMBL1125903, “New derivatives of kanamycin B obtained by modifications and substitutions in position 6". 1. Synthesis and microbiological evaluation” (1991).
Converted amounts (≈) assume the structure as drawn.

What was measured:
Enterococcus faecalis = assay: Minimum inhibitory concentration measured against […] faecalis (ATCC 19431); type: functional
Method in brief: (§1)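 Agar dilution MIC on Mueller-Hinton agar supplemented with CaCl2 and MgCl2 (NCCLS standards), 2-fold dilutions. Compounds tested as sulfate salts dissolved in sterile water; values expressed in mg/L of free base, with base content determined by 1H NMR. Spots of 10^4-10^5 CFU applied by multipoint inoculator. Growth read visually after 24 h at 37 °C.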

Klebsiella aerogenes = assay: Minimum inhibitory concentration measured against Enterobacter aerogenes (ATCC 13048); type: functional; method in brief: as §1
Klebsiella pneumoniae = assay: Minimum inhibitory concentration measured against Klebsiella pneumoniae (ATCC 13883); type: functional; method in brief: as §1
Citrobacter freundii = assay: Minimum inhibitory concentration measured against Citrobacter freundii (ATCC 8090); type: functional; method in brief: as §1
Enterobacter cloacae = assay: Minimum inhibitory concentration measured against Enterobacter cloacae (ATCC 23355); type: functional; method in brief: as §1
Pseudomonas aeruginosa = assay: Minimum inhibitory concentration measured against Pseudomonas aeruginosa (NCTC 10701); type: functional; method in brief: as §1
Bacillus subtilis = assay: Minimum inhibitory concentration measured against Bacillus subtilis (ATCC 6633); type: functional; method in brief: as §1
Proteus vulgaris = assay: Minimum inhibitory concentration measured against Proteus vulgaris (ATCC 13315); type: functional; method in brief: as §1
Salmonella typhimurium = assay: Minimum inhibitory concentration measured against Salmonella Typhimurium (ATCC 14028); type: functional, Salmonella enterica subsp. enterica serovar Typhimurium; conditions: Salmonella enterica; method in brief: as §1
Escherichia coli = assay: Minimum inhibitory concentration measured against Escherichia coli (ATCC 25922); type: functional; method in brief: as §1
Serratia marcescens [1] = assay: Minimum inhibitory concentration measured against Serratia marcescens (ATCC 8100); type: functional; method in brief: as §1
Staphylococcus aureus = assay: Minimum inhibitory concentration measured against Staphylococcus aureus (ATCC 25923); type: functional; method in brief: as §1
[2] = tested on: Staphylococcus epidermidis; assay: Minimum inhibitory concentration measured against Staphylococcus epidermidis (ATCC 12228); type: functional; method in brief: as §1
Serratia marcescens [3] = assay: Minimum inhibitory concentration measured against CDC 87457 strain; type: functional; method in brief: as §1

MIC (Enterococcus faecalis) | MIC (Klebsiella aerogenes) | MIC (Klebsiella pneumoniae) | MIC (Citrobacter freundii) | MIC (Enterobacter cloacae) | MIC (Pseudomonas aeruginosa) | MIC (Bacillus subtilis) | MIC (Proteus vulgaris) | MIC (Salmonella typhimurium) | MIC (Escherichia coli) | MIC (Serratia marcescens [1]) | MIC (Staphylococcus aureus) | MIC [2] | Structure (SMILES) | MIC (Serratia marcescens [3])
8 µg/mL (≈ 7.68 µM) | 4 µg/mL (≈ 3.84 µM) | 2 µg/mL (≈ 1.92 µM) | 1 µg/mL (≈ 0.959 µM) | 0.25 µg/mL (≈ 0.24 µM) | > 64 µg/mL | 4 µg/mL (≈ 3.84 µM) | 1 µg/mL (≈ 0.959 µM) | 8 µg/mL (≈ 7.68 µM) | 2 µg/mL (≈ 1.92 µM) | > 64 µg/mL | 1 µg/mL (≈ 0.959 µM) | 0.25 µg/mL (≈ 0.24 µM) | CCCSCC1OC(OC2C(NC(=O)OC(C)(C)C)CC(NC(=O)OC(C)(C)C)C(OC3OC(CNC(=O)OC(C)(C)C)C(O)C(O)C3NC(=O)OC(C)(C)C)C2O)C(O)C(NC(=O)OC(C)(C)C)C1O (stereo not drawn) | 
> 64 µg/mL | 32 µg/mL (≈ 30.8 µM) | 8 µg/mL (≈ 7.7 µM) | 8 µg/mL (≈ 7.7 µM) | 1 µg/mL (≈ 0.962 µM) | > 64 µg/mL | 32 µg/mL (≈ 30.8 µM) | 8 µg/mL (≈ 7.7 µM) | 64 µg/mL (≈ 61.6 µM) | 32 µg/mL (≈ 30.8 µM) | > 64 µg/mL | 4 µg/mL (≈ 3.85 µM) | 2 µg/mL (≈ 1.92 µM) | CC(=O)N(C)CC1OC(OC2C(NC(=O)OC(C)(C)C)CC(NC(=O)OC(C)(C)C)C(OC3OC(CNC(=O)OC(C)(C)C)C(O)C(O)C3NC(=O)OC(C)(C)C)C2O)C(O)C(NC(=O)OC(C)(C)C)C1O (stereo not drawn) | 
> 64 µg/mL | > 64 µg/mL | > 64 µg/mL | > 64 µg/mL | 32 µg/mL (≈ 28.1 µM) | > 64 µg/mL | > 64 µg/mL | > 64 µg/mL | > 64 µg/mL | > 64 µg/mL | > 64 µg/mL | > 64 µg/mL | > 64 µg/mL | CCCCCC(=O)N(CCCC)CC1OC(OC2C(NC(=O)OC(C)(C)C)CC(NC(=O)OC(C)(C)C)C(OC3OC(CNC(=O)OC(C)(C)C)C(O)C(O)C3NC(=O)OC(C)(C)C)C2O)C(O)C(NC(=O)OC(C)(C)C)C1O (stereo not drawn) | 

Structure (SMILES) | MIC (Enterococcus faecalis) | MIC (Klebsiella aerogenes) | MIC (Klebsiella pneumoniae) | MIC (Citrobacter freundii) | MIC (Enterobacter cloacae) | MIC (Pseudomonas aeruginosa) | MIC (Bacillus subtilis) | MIC (Proteus vulgaris) | MIC (Salmonella typhimurium) | MIC (Escherichia coli) | MIC (Serratia marcescens [1]) | MIC (Staphylococcus aureus) | MIC [2] | MIC (Serratia marcescens [3])
NC[C@H]1O[C@H](O[C@H]2[C@H](O)[C@@H](O[C@H]3O[C@H](CO)[C@@H](O)[C@H](N)[C@H]3O)[C@H](N)C[C@@H]2N)[C@H](N)[C@@H](O)[C@@H]1O [BEKANAMYCIN] | 16 µg/mL (≈ 33.1 µM) | 0.5 µg/mL (≈ 1.03 µM) | 0.25 µg/mL (≈ 0.517 µM) | 0.5 µg/mL (≈ 1.03 µM) | 0.25 µg/mL (≈ 0.517 µM) | 32 µg/mL (≈ 66.2 µM) | 0.5 µg/mL (≈ 1.03 µM) | 0.25 µg/mL (≈ 0.517 µM) | 1 µg/mL (≈ 2.07 µM) | 1 µg/mL (≈ 2.07 µM) | 1 µg/mL (≈ 2.07 µM) | 0.5 µg/mL (≈ 1.03 µM) | 0.25 µg/mL (≈ 0.517 µM) | 1 µg/mL (≈ 2.07 µM)
